{"data": "Results from different studies", "target": "Serine/threonine-protein kinase VRK2 (VRK2, Homo sapiens, UniProt Q86Y07)", "note": "Each line is one published result; the experiments were not run side by side."}
{"Structure (SMILES)": "O=C(O)[C@H]1[C@H](Cn2nnc3ccccc3c2=O)CC[C@@H]1C(=O)c1ccc(OCCC2CCOCC2)cc1", "effect on": "cell-free assay", "technique": "competition with immobilised ligand", "concentration": "1 µM", "measurement": "remaining binding", "result": "80%"}
{"Structure (SMILES)": "Cn1c2c(c3ccc(Cl)c(Cl)c31)C(C#N)C1(CCCC1)NC2=O (stereo not drawn)", "effect on": "thermal stability", "technique": "DSF", "concentration": "10 µM", "measurement": "ΔTm", "result": "-0.2 °C"}
{"Structure (SMILES)": "CCCS(=O)(=O)Nc1ccc(F)c(C(=O)c2c[nH]c3ncc(-c4ccc(Cl)cc4)cc23)c1F", "effect on": "enzyme activity", "action": "inhibitor", "concentration": "1 µM", "measurement": "inhibition", "result": "< 10%"}
{"Structure (SMILES)": "Cc1cc(NC(=O)c2cccc3cc(-c4cccc5[nH]nc(N)c45)ccc23)ccc1F", "effect on": "enzyme activity", "action": "inhibitor", "concentration": "0.1 µM", "measurement": "activity vs control", "result": "89%"}
{"Structure (SMILES)": "CCCOc1ccc(OC)c(F)c1C(=O)c1ccc(C(=O)N[C@@H]2CNC[C@H]2NC(=O)c2ccc3[nH]ncc3c2)cc1", "effect on": "enzyme activity", "action": "inhibitor", "concentration": "10 µM", "measurement": "remaining activity", "result": "129%"}
{"Structure (SMILES)": "CCN(CC)c1ccc(C2=NNC(=O)CC2C)cc1[N+](=O)[O-] (stereo not drawn)", "effect on": "enzyme activity", "action": "inhibitor", "concentration": "10 µM", "measurement": "remaining activity", "result": "95%"}
{"Structure (SMILES)": "CCN1CCN(Cc2ccc(NC(=O)c3ccc(C)c(Oc4ccnc5[nH]ccc45)c3)cc2C(F)(F)F)CC1", "effect on": "target engagement in cells", "action": "inhibitor", "technique": "chemoproteomics", "cell line": "Huh-7", "concentration": "1 µM", "measurement": "inhibition", "result": "-14.2%"}
{"Structure (SMILES)": "N#CC1c2c([nH]c3c(Cl)c(Cl)ccc23)C(=O)NC12CCCCC2 (racemic)", "effect on": "thermal stability", "technique": "DSF", "concentration": "10 µM", "measurement": "ΔTm", "result": "-0.3 °C"}
{"Structure (SMILES)": "Cc1cnc(NC2CCOCC2)nc1-n1cnc(C(=O)NC(CN)c2cc(F)cc(Cl)c2)c1 (stereo not drawn)", "effect on": "enzyme activity", "action": "inhibitor", "technique": "radiometric", "concentration": "1 µM", "measurement": "remaining activity", "result": "99%"}
{"Structure (SMILES)": "C[C@H](NC(=O)c1cnc2n1[C@](C)(Cc1ccc(C#N)cc1)C(=O)N2c1cc(Cl)c(F)c(Cl)c1)C(=O)NC1(c2ccccn2)CC1", "effect on": "cell-free assay", "technique": "competition with immobilised ligand", "concentration": "1 µM", "measurement": "remaining binding", "result": "100%"}
{"Structure (SMILES)": "Cn1c2c(c3ccc(Cl)c(Cl)c31)C(C#N)C1(CCOCC1)NC2=O (stereo not drawn)", "effect on": "thermal stability", "technique": "DSF", "concentration": "10 µM", "measurement": "ΔTm", "result": "0 °C"}
{"Structure (SMILES)": "COc1ccc2c(c1)O[C@H](c1ccc(OC)c(OC)c1)C[C@@H]2NC(=O)C1(c2ccc3c(c2)OC(F)(F)O3)CC1", "effect on": "cell-free assay", "technique": "competition with immobilised ligand", "concentration": "1 µM", "measurement": "remaining binding", "result": "82%"}
{"Structure (SMILES)": "CCN(CC)CCNC(=O)c1c(C)[nH]c(/C=C2\\C(=O)Nc3ccc(F)cc32)c1C", "effect on": "enzyme activity", "action": "inhibitor", "concentration": "10 µM", "measurement": "inhibition", "result": "-10%"}
{"Structure (SMILES)": "CC(C)(C)c1nc2c(s1)c1nc(N)ncc1c1ccc(NS(=O)(=O)c3c(F)cccc3F)c(F)c12", "effect on": "enzyme activity", "action": "inhibitor", "technique": "radiometric", "concentration": "1 µM", "measurement": "remaining activity", "result": "116%"}
{"Structure (SMILES)": "Cc1cc(-n2nc(Cc3cc(F)cc(C(F)(F)F)c3)nc2C)ccc1C(N)=O", "effect on": "cell-free assay", "technique": "competition with immobilised ligand", "concentration": "1 µM", "measurement": "remaining binding", "result": "100%"}
{"Structure (SMILES)": "CCN1CCC2(CC1)NC(=O)c1c(c3ccc(Cl)c(Cl)c3n1C)C2C#N (racemic)", "effect on": "thermal stability", "technique": "DSF", "concentration": "10 µM", "measurement": "ΔTm", "result": "0.1 °C"}
{"Structure (SMILES)": "Cc1sc(C(=O)NC2COC2)cc1-n1cc(NC(=O)Nc2c(F)cccc2Cl)cn1", "effect on": "enzyme activity", "action": "inhibitor", "concentration": "10 µM", "measurement": "remaining activity", "result": "102%"}
{"Structure (SMILES)": "CNC(=O)c1cc(Oc2ccc(NC(=O)Nc3ccc(Cl)c(C(F)(F)F)c3)cc2)ccn1", "effect on": "enzyme activity", "action": "inhibitor", "concentration": "10 µM", "measurement": "inhibition", "result": "-16%"}
{"Structure (SMILES)": "CS(=O)(=O)N1CCCC(NC(=O)[C@H](CCC2CCCCC2)NC(=O)c2ccc(CNC(=O)c3cnc4ccccn34)cc2)C1 (stereo partly drawn)", "effect on": "cell-free assay", "technique": "competition with immobilised ligand", "concentration": "0.1 µM", "measurement": "remaining binding", "result": "76%"}
{"Structure (SMILES)": "Cn1c2c(Cl)c(Cl)ccc2c2cc[nH]c(=O)c21", "effect on": "thermal stability", "technique": "DSF", "concentration": "10 µM", "measurement": "ΔTm", "result": "0 °C"}
{"Structure (SMILES)": "C[C@H](c1ccc(F)cc1)N(Cc1cccc(C(=O)O)c1)C(=O)c1cnc2ccccc2c1", "effect on": "cell-free assay", "technique": "competition with immobilised ligand", "concentration": "1 µM", "measurement": "remaining binding", "result": "100%"}
{"Structure (SMILES)": "Cc1ccc(Nc2nccc(N(C)c3ccc4c(C)n(C)nc4c3)n2)cc1S(N)(=O)=O", "effect on": "enzyme activity", "action": "inhibitor", "concentration": "10 µM", "measurement": "inhibition", "result": "-18%"}
{"Structure (SMILES)": "CC1(C)NC(=O)c2[nH]c3c(Cl)c(Cl)ccc3c2C1C#N (stereo not drawn)", "effect on": "thermal stability", "technique": "DSF", "concentration": "10 µM", "measurement": "ΔTm", "result": "-0.1 °C"}
{"Structure (SMILES)": "CN(C)CC#Cc1ccc(OCCCc2sc(N3CCc4cccc(C(=O)Nc5nc6ccccc6s5)c4C3)nc2C(=O)O)c(F)c1", "effect on": "cell-free assay", "technique": "competition with immobilised ligand", "concentration": "1 µM", "measurement": "remaining binding", "result": "100%"}
